Assay results: ChEMBL document CHEMBL4251668, “Herbicidins from Streptomyces sp. CB01388 Showing Anti- Cryptosporidium Activity” (J Nat Prod, 2018)

Test system: Cryptosporidium parvum
Assay: Antiparasitic activity against Cryptosporidium parvum SPL infected in human HCT8 cells incubated for 48 hrs by FITC/DAPI staining based fluorescence assay
Assay type: functional, organism-based
Details: HCT-8, 48 h
Summary of the method: (§1)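 HCT-8 cells seeded at 2750 cells/well and dosed 24 h later with pure compounds (11-point 1:3 serial dilution, final top 25 μM), then infected with excysted oocysts at 3125 oocysts/well. Incubated 48 h at 37 °C, 5% CO2, then fixed in 4% paraformaldehyde. Parasites stained with FITC-Vicia villosa lectin and host nuclei with DAPI, imaged at 10×. Parasite spot counts and host nuclei counts taken relative to DMSO-treated wells.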

Row | SMILES | EC50 [µM]
1 | COC(=O)[C@H]1O[C@@H]2C[C@H]3O[C@@H](n4cnc5c(N)ncnc54)[C@H](OC)[C@H]3O[C@@]2(O)[C@H](O)[C@@H]1O | > 25
2 | COC(=O)[C@H]1O[C@@H]2C[C@H]3O[C@@H](n4cnc5c(N)ncnc54)[C@H](OC)[C@H]3O[C@@]2(O)[C@@H](O)[C@@H]1O | 11
3 | O=c1[nH]c(=O)n([C@H]2C[C@H](O)[C@@H](CO)O2)cc1F [FLOXURIDINE] | 0.005
4 | CC(=O)Oc1ccccc1C(=O)Nc1ncc([N+](=O)[O-])s1 [NITAZOXANIDE] | 2.3

More lines, now with the values ahead:

Row | EC50 [µM] | SMILES
5 | 2.7 | C/C=C(\C)C(=O)O[C@H]1[C@H](O)[C@@H](C(=O)OC)O[C@@H]2C[C@H]3O[C@@H](n4cnc5c(N)ncnc54)[C@H](O)[C@H]3O[C@]21O
6 | 16 | C/C=C(\CO)C(=O)O[C@H]1[C@H](O)[C@@H](C(=O)OC)O[C@@H]2C[C@H]3O[C@@H](n4cnc5c(N)ncnc54)[C@H](OC)[C@H]3O[C@]21O
7 | 24 | COC(=O)[C@H]1O[C@@H]2C[C@H]3O[C@@H](n4cnc5c(N)ncnc54)[C@H](O)[C@H]3O[C@@]2(O)[C@@H](O)[C@@H]1O
8 | 0.17 | C/C=C(\CO)C(=O)O[C@@H]1[C@@H](C(=O)OC)O[C@@H]2C[C@H]3O[C@@H](n4cnc5c(N)ncnc54)[C@H](OC)[C@H]3O[C@@]2(O)[C@@H]1O
9 | 0.6 | COc1ccc(C[C@H](N)C(=O)N[C@H]2[C@@H](O)[C@H](n3cnc4c(N(C)C)ncnc43)O[C@@H]2CO)cc1 [PUROMYCIN]

Test system: HCT-8
Assay: Cytotoxicity against human HCT8 cells
Assay type: cell-based
Details: not given
Summary of the method: as §1

Row | SMILES | EC50 [µM]
10 | C/C=C(\C)C(=O)O[C@H]1[C@H](O)[C@@H](C(=O)OC)O[C@@H]2C[C@H]3O[C@@H](n4cnc5c(N)ncnc54)[C@H](O)[C@H]3O[C@]21O | > 25
11 | COC(=O)[C@H]1O[C@@H]2C[C@H]3O[C@@H](n4cnc5c(N)ncnc54)[C@H](OC)[C@H]3O[C@@]2(O)[C@H](O)[C@@H]1O | > 25
12 | C/C=C(\CO)C(=O)O[C@H]1[C@H](O)[C@@H](C(=O)OC)O[C@@H]2C[C@H]3O[C@@H](n4cnc5c(N)ncnc54)[C@H](OC)[C@H]3O[C@]21O | > 25
13 | COC(=O)[C@H]1O[C@@H]2C[C@H]3O[C@@H](n4cnc5c(N)ncnc54)[C@H](OC)[C@H]3O[C@@]2(O)[C@@H](O)[C@@H]1O | > 25
14 | COC(=O)[C@H]1O[C@@H]2C[C@H]3O[C@@H](n4cnc5c(N)ncnc54)[C@H](O)[C@H]3O[C@@]2(O)[C@@H](O)[C@@H]1O | > 25
15 | C/C=C(\CO)C(=O)O[C@@H]1[C@@H](C(=O)OC)O[C@@H]2C[C@H]3O[C@@H](n4cnc5c(N)ncnc54)[C@H](OC)[C@H]3O[C@@]2(O)[C@@H]1O | 0.14 to 0.18
16 | O=c1[nH]c(=O)n([C@H]2C[C@H](O)[C@@H](CO)O2)cc1F [FLOXURIDINE] | 0.015 to 0.038
17 | CC(=O)Oc1ccccc1C(=O)Nc1ncc([N+](=O)[O-])s1 [NITAZOXANIDE] | > 25
18 | COc1ccc(C[C@H](N)C(=O)N[C@H]2[C@@H](O)[C@H](n3cnc4c(N(C)C)ncnc43)O[C@@H]2CO)cc1 [PUROMYCIN] | 6.1 to 7

Test system: Cryptosporidium parvum
Assay: Antiparasitic activity against Cryptosporidium parvum BGF infected in human HCT8 cells incubated for 48 hrs by FITC/DAPI staining based fluorescence assay
Assay type: functional, organism-based
Details: HCT-8, 48 h
Summary of the method: as §1

Row | SMILES | EC50 [µM]
19 | COC(=O)[C@H]1O[C@@H]2C[C@H]3O[C@@H](n4cnc5c(N)ncnc54)[C@H](OC)[C@H]3O[C@@]2(O)[C@H](O)[C@@H]1O | > 25
20 | COC(=O)[C@H]1O[C@@H]2C[C@H]3O[C@@H](n4cnc5c(N)ncnc54)[C@H](OC)[C@H]3O[C@@]2(O)[C@@H](O)[C@@H]1O | 8.8
21 | O=c1[nH]c(=O)n([C@H]2C[C@H](O)[C@@H](CO)O2)cc1F [FLOXURIDINE] | 0.0096
22 | CC(=O)Oc1ccccc1C(=O)Nc1ncc([N+](=O)[O-])s1 [NITAZOXANIDE] | 2.9

Further lines, results first:

Row | EC50 [µM] | SMILES
23 | 2.8 | C/C=C(\C)C(=O)O[C@H]1[C@H](O)[C@@H](C(=O)OC)O[C@@H]2C[C@H]3O[C@@H](n4cnc5c(N)ncnc54)[C@H](O)[C@H]3O[C@]21O
24 | 21 | C/C=C(\CO)C(=O)O[C@H]1[C@H](O)[C@@H](C(=O)OC)O[C@@H]2C[C@H]3O[C@@H](n4cnc5c(N)ncnc54)[C@H](OC)[C@H]3O[C@]21O
25 | 18 | COC(=O)[C@H]1O[C@@H]2C[C@H]3O[C@@H](n4cnc5c(N)ncnc54)[C@H](O)[C@H]3O[C@@]2(O)[C@@H](O)[C@@H]1O
26 | 0.15 | C/C=C(\CO)C(=O)O[C@@H]1[C@@H](C(=O)OC)O[C@@H]2C[C@H]3O[C@@H](n4cnc5c(N)ncnc54)[C@H](OC)[C@H]3O[C@@]2(O)[C@@H]1O
27 | 0.55 | COc1ccc(C[C@H](N)C(=O)N[C@H]2[C@@H](O)[C@H](n3cnc4c(N(C)C)ncnc43)O[C@@H]2CO)cc1 [PUROMYCIN]

Test system: not listed separately
Assay: Cytotoxicity against human HEK293T cells assessed as decrease in cell viability after 72 hrs by CellTiter-Glo reagent based luminescence assay
Set-up: species or system HEK-293T
Details: not given
Summary of the method: (§2)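 Compounds prespotted as a 1:3 dilution series, top 40 μM. Cells seeded at 375 cells/well for HEK293T and 700 cells/well for HepG2, then incubated 72 h at 37 °C, 5% CO2. Viability read as CellTiter-Glo luminescence, normalized to DMSO- and puromycin-treated wells. CC50 obtained from a four-parameter nonlinear regression fit.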

Row | SMILES | CC50 at 72 h [µM]
28 | C/C=C(\C)C(=O)O[C@H]1[C@H](O)[C@@H](C(=O)OC)O[C@@H]2C[C@H]3O[C@@H](n4cnc5c(N)ncnc54)[C@H](O)[C@H]3O[C@]21O | > 40
29 | COC(=O)[C@H]1O[C@@H]2C[C@H]3O[C@@H](n4cnc5c(N)ncnc54)[C@H](OC)[C@H]3O[C@@]2(O)[C@H](O)[C@@H]1O | > 40
30 | C/C=C(\CO)C(=O)O[C@H]1[C@H](O)[C@@H](C(=O)OC)O[C@@H]2C[C@H]3O[C@@H](n4cnc5c(N)ncnc54)[C@H](OC)[C@H]3O[C@]21O | > 40
31 | COC(=O)[C@H]1O[C@@H]2C[C@H]3O[C@@H](n4cnc5c(N)ncnc54)[C@H](OC)[C@H]3O[C@@]2(O)[C@@H](O)[C@@H]1O | > 40
32 | COC(=O)[C@H]1O[C@@H]2C[C@H]3O[C@@H](n4cnc5c(N)ncnc54)[C@H](O)[C@H]3O[C@@]2(O)[C@@H](O)[C@@H]1O | > 40
33 | C/C=C(\CO)C(=O)O[C@@H]1[C@@H](C(=O)OC)O[C@@H]2C[C@H]3O[C@@H](n4cnc5c(N)ncnc54)[C@H](OC)[C@H]3O[C@@]2(O)[C@@H]1O | > 40
34 | O=c1[nH]c(=O)n([C@H]2C[C@H](O)[C@@H](CO)O2)cc1F [FLOXURIDINE] | 0.0084
35 | CC(=O)Oc1ccccc1C(=O)Nc1ncc([N+](=O)[O-])s1 [NITAZOXANIDE] | > 40
36 | COc1ccc(C[C@H](N)C(=O)N[C@H]2[C@@H](O)[C@H](n3cnc4c(N(C)C)ncnc43)O[C@@H]2CO)cc1 [PUROMYCIN] | 0.42

Test system: not listed separately
Assay: Cytotoxicity against human HepG2 cells assessed as decrease in cell viability after 72 hrs by CellTiter-Glo reagent based luminescence assay
Details: not given
Summary of the method: as §2

Row | SMILES | CC50 at 72 h [µM]
37 | C/C=C(\C)C(=O)O[C@H]1[C@H](O)[C@@H](C(=O)OC)O[C@@H]2C[C@H]3O[C@@H](n4cnc5c(N)ncnc54)[C@H](O)[C@H]3O[C@]21O | > 40
38 | COC(=O)[C@H]1O[C@@H]2C[C@H]3O[C@@H](n4cnc5c(N)ncnc54)[C@H](OC)[C@H]3O[C@@]2(O)[C@H](O)[C@@H]1O | > 40
39 | C/C=C(\CO)C(=O)O[C@H]1[C@H](O)[C@@H](C(=O)OC)O[C@@H]2C[C@H]3O[C@@H](n4cnc5c(N)ncnc54)[C@H](OC)[C@H]3O[C@]21O | > 40
40 | COC(=O)[C@H]1O[C@@H]2C[C@H]3O[C@@H](n4cnc5c(N)ncnc54)[C@H](OC)[C@H]3O[C@@]2(O)[C@@H](O)[C@@H]1O | > 40
41 | COC(=O)[C@H]1O[C@@H]2C[C@H]3O[C@@H](n4cnc5c(N)ncnc54)[C@H](O)[C@H]3O[C@@]2(O)[C@@H](O)[C@@H]1O | > 40
42 | C/C=C(\CO)C(=O)O[C@@H]1[C@@H](C(=O)OC)O[C@@H]2C[C@H]3O[C@@H](n4cnc5c(N)ncnc54)[C@H](OC)[C@H]3O[C@@]2(O)[C@@H]1O | 24
43 | O=c1[nH]c(=O)n([C@H]2C[C@H](O)[C@@H](CO)O2)cc1F [FLOXURIDINE] | 0.0076
44 | CC(=O)Oc1ccccc1C(=O)Nc1ncc([N+](=O)[O-])s1 [NITAZOXANIDE] | > 40
45 | COc1ccc(C[C@H](N)C(=O)N[C@H]2[C@@H](O)[C@H](n3cnc4c(N(C)C)ncnc43)O[C@@H]2CO)cc1 [PUROMYCIN] | 0.83
